Compounds with a hit are over-represented: about 1.3% of the library has one in this group of screens.
Diaphorase inh – diaphorase inhibitors and chemical oxidizers, primary screen, counter-screen for diaphorase-coupled primary assays, biochemical, uHTS, resorufin fluorescence. diaphorase resazurin-to-resorufin fluorescence, NADH, 16 min; bacterial (C. kluyveri) enzyme, not human. 0.69% of 190,000 active. inhibition, % at 20 µM;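 active = primary screen inhibition at 20 µM above a set limit, cut at about 50% in these data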;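 note: plate controls were DMSO with full reaction for no effect and wells lacking NADH for full effect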
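controls = No-NADH positive control and DMSO neutral control | system = Clostridium kluyveri diaphorase enzyme | timing = reaction incubation of 16 min at room temperature | signal = resorufin fluorescence 544/590 nm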
PfGluPho inh – PfG6PD enzyme inhibitors, primary screen, biochemical, fluorescence intensity, uHTS; inhibition, % at 20 µM; glucose-6-phosphate dehydrogenase-6-phosphogluconolactonase (Plasmodium falciparum 3D7); AID 504690, 2011; 0.78% of 350,000 active; PfGluPho enzyme, NADPH resazurin-diaphorase fluorescence;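 active = inhibition reaching at least a set limit at 20 µM in the primary screen, cut at about 59% in these data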;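 note: 0% = DMSO wells with substrate and 100% = DMSO wells lacking glucose-6-phosphate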
Diaph act CS – compounds boosting diaphorase resazurin reduction – biochemical, uHTS, resorufin fluorescence, counter-screen for diaphorase-coupled primary assays, primary screen | Diaphorase/resazurin coupled assay, 16 min; hits give high values; 1 = vehicle wells, 0 = NADH-free wells | activation factor at 20 µM | 0.005% of 190,000 active;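 active = diaphorase activity raised at least twofold by the compound at 20 µM; inactive = activation factor below 2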
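Test system: Clostridium kluyveri diaphorase, purified enzyme. Buffer or medium: 50 mM HEPES pH 7.4 buffer plus MgCl2 and Tween 20. Also added: 0.114 mM NADH and 0.1 mM resazurin, final amounts. Dosing: compound 20 µM once, DMSO 1%. Schedule: 16 min enzyme reaction, ambient temperature. Detection: fluorescence of resorufin, 544 nm excitation, 590 nm emission.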
G6PDH CS – L. mesenteroides G6PDH inhibitors, counter-screen for G6PDH-coupled screening assays, biochemical, Leuconostoc mesenteroides enzyme | glucose-6-phosphate dehydrogenase [Leuconostoc mesenteroides] | Purified L. mesenteroides G6PDH, diaphorase/resazurin coupled fluorescence, 45 min | inhibition, % at 5 µM | 0.12% of 200,000 active; in the data active = inhibition above about 50%
HKDC1 inh – HKDC1 hexokinase inhibitors, primary screen, biochemical, fluorescence, uHTS; Q2TB90; recombinant HKDC1, G6PDH/diaphorase resazurin coupled fluorescence; inhibition, % at 20 µM; 0.16% of 340,000 active; AID 493160, 2011;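 active = inhibition above about 35% when tested at 20 µM, limit read from the data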;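 note: plate controls were DMSO wells with enzyme for no effect and DMSO wells lacking enzyme for full effect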
Target sequence (Q2TB90 whole entry, looked up): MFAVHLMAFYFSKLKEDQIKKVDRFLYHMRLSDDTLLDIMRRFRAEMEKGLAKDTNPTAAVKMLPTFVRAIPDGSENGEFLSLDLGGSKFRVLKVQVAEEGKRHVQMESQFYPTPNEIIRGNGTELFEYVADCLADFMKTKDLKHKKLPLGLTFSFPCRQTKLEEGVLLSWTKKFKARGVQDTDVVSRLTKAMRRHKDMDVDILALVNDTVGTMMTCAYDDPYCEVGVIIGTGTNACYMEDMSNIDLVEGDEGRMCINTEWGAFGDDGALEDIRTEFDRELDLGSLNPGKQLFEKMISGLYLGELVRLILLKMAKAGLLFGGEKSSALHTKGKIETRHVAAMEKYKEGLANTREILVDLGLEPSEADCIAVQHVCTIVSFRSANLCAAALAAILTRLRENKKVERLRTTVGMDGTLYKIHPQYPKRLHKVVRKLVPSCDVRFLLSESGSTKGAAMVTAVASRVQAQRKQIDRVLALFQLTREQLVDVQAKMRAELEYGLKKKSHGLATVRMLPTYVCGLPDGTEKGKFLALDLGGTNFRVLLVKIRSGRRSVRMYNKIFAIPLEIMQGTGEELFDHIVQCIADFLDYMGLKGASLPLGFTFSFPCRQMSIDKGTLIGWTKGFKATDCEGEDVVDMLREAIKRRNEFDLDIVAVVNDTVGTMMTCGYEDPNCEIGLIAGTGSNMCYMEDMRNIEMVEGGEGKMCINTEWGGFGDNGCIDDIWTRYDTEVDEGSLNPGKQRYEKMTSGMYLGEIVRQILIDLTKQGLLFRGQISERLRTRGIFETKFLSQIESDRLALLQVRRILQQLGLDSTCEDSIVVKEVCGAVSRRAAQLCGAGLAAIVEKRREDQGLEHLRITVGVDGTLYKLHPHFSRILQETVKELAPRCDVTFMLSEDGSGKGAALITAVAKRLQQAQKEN
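Incubation: 90 min at room temperature in dark / Material: recombinant HKDC1 (HK5) hexokinase enzyme, produced in-house / Quantity: enzyme 5 µg/mL final / Compound: one dose of 20 µM, 1% DMSO / Reagent: glucose and ATP substrates / Buffer or medium: Tris pH 8.0 buffer with MgCl2, Tween-20, BSA, BME / Technique: resorufin fluorescence at 613 nm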
PfG6PD confirm – PfG6PD inhibitors, hit retest, confirmation, biochemical, fluorescence intensity, single concentration; AID 504753, 2011; inhibition, % at 20 µM; shares compounds with PfGluPho inh; 34% of 2,400 active; recombinant PfGluPho, NADPH-diaphorase-resazurin fluorescence;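 active = inhibition of at least 50% at 20 µM in any single replicate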;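 note: 0% = DMSO with substrate and 100% = DMSO lacking glucose-6-phosphate substrate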
Diaph ctr 10uM – diaphorase inhibitors and chemical oxidizers, confirmation, counter-screen for P. falciparum G6PD inhibitor project, biochemical, fluorescence intensity, 10 µM NADPH. shares compounds with PfGluPho inh. diaphorase-coupled resazurin reduction, NADPH 10 uM. inhibition, % at 20 µM. 39% of 820 active. AID 504862, 2011;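 active = average inhibition reaching 50% or more with the compound at 20 µM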;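 note: resorufin red fluorescence formed as diaphorase reduces resazurin using NADPH; 0% = DMSO with enzyme and 100% = DMSO without enzyme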
Diaphorase 30uM – diaphorase inhibitors and chemical oxidizers, confirmation, counter-screen for P. falciparum G6PD inhibitor project, biochemical, fluorescence intensity, 30 µM NADPH | shares compounds with PfGluPho inh | Diaphorase/resazurin coupled assay, resorufin fluorescence | inhibition, % at 20 µM | 29% of 820 active | AID 504863, 2011;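 active = inhibition averaging 50% or more, tested at 20 µM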;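 note: 0% = DMSO with enzyme and 100% = DMSO wells lacking diaphorase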
* hit, by the source's call.

What do the screens show for `Cc1ccc(S(=O)(=O)NC2c3cccc4cccc(c34)C2Sc2nncn2C)cc1` (stereo not drawn)?
Diaphorase inh: 6; PfGluPho inh: 1; Diaph act CS: 0.9; G6PDH CS: 10; HKDC1 inh: -14

What do the screens show for `CC(C)c1cc2c(c(O)c1O)[C@@]13CCCC(C)(C)C1CC2OC3=O` (stereo partly drawn)?
PfGluPho inh: 67*; HKDC1 inh: 9; PfG6PD confirm: 51*; Diaph ctr 10uM: -16; Diaphorase 30uM: -24

Results for Cc1ccc2c(nc3s/c(=C\c4ccc(-c5ccccc5C(=O)O)o4)c(=O)n32)c1C ?
PfGluPho inh: 25; HKDC1 inh: 10

What do the screens show for `C=C(C)[C@@H](O)COc1c2ccoc2cc2oc(=O)ccc12`?
PfGluPho inh: 15; HKDC1 inh: 1

How did CC(C)c1ccccc1-n1c(SCc2cc(=O)oc3ccc4ccccc4c23)nnc1-c1cccnc1 do in these assays?
Diaphorase inh: 25; PfGluPho inh: 61*; Diaph act CS: 0.7; G6PDH CS: -17; HKDC1 inh: 10; PfG6PD confirm: -15

How did O=C(NNc1cccc(Cl)n1)Nc1ccc(Cl)cc1 do in these assays?
Diaphorase inh: 14; PfGluPho inh: 33; Diaph act CS: 0.9; G6PDH CS: 13; HKDC1 inh: -7

What do the screens show for `CCCn1ncc(CN2CCC(n3nccc3NC(=O)CCc3ccccc3)CC2)c1C`?
PfGluPho inh: 13; HKDC1 inh: 2

Results for CCOc1ccc(-n2c(N)c(C(=O)N3CCN(C)CC3)sc2=S)cc1 ?
Diaphorase inh: 13; PfGluPho inh: 1; Diaph act CS: 0.9; G6PDH CS: -2; HKDC1 inh: -4

How did O=C(Nc1ccc(N2CCOCC2)cc1)c1ccc2nc(-c3ccco3)c(-c3ccco3)nc2c1 do in these assays?
Diaphorase inh: 30; PfGluPho inh: 14; Diaph act CS: 0.7; G6PDH CS: -60; HKDC1 inh: -3

What do the screens show for `CC1=CC(C)(C)Nc2ccc(OC(=O)CN3C(=O)c4ccccc4C3=O)cc21`?
Diaphorase inh: 19; PfGluPho inh: 75*; Diaph act CS: 0.8; G6PDH CS: 6; HKDC1 inh: 14; PfG6PD confirm: 35

What do the screens show for `Cc1ccc(-n2c(SCC(=O)O)nc3c(sc(=S)n3-c3ccc(C)c(C)c3)c2=O)cc1`?
PfGluPho inh: 75*; HKDC1 inh: -3; PfG6PD confirm: 31

How did O=S(=O)(NNc1ncc(C(F)(F)F)cc1Cl)c1ccc(F)cc1F do in these assays?
PfGluPho inh: 65*; HKDC1 inh: -1; PfG6PD confirm: 42

How did Cc1cc(C)nc(NNS(=O)(=O)c2ccc(F)c(Cl)c2)n1 do in these assays?
PfGluPho inh: 33; HKDC1 inh: -4

How did Cc1ccc(/C=N/Nc2nncc(-c3ccccc3)n2)o1 do in these assays?
Diaphorase inh: 9; PfGluPho inh: -1; Diaph act CS: 0.9; G6PDH CS: -3; HKDC1 inh: 3

What do the screens show for `Cc1ccc(-c2c3c([nH]c(=S)c2C#N)CCCC3)o1`?
Diaphorase inh: 51*; PfGluPho inh: 59*; Diaph act CS: 0.5; G6PDH CS: 20; HKDC1 inh: 2; PfG6PD confirm: 34

How did Cc1ncc(CN2CCCC(C(=O)Nc3ccc(-c4cccc(F)c4)cc3)C2)n1C (stereo not drawn) do in these assays?
PfGluPho inh: 11; HKDC1 inh: 0

Results for CCOC(=O)N=Nc1c2ccccc2c2nc3no[nH]c3nc12 ?
Diaphorase inh: 20; PfGluPho inh: 69*; Diaph act CS: 0.8; G6PDH CS: 55*; HKDC1 inh: 33; PfG6PD confirm: 61*; Diaph ctr 10uM: 51*; Diaphorase 30uM: 51*

Results for COC(=O)[C@@]1(Cc2ccc(F)cc2)[C@H]2c3cc(C(=O)N4CCCC4)n(CCO)c3C[C@H]2CN1C(=O)c1ccccc1 ?
Diaphorase inh: 11; PfGluPho inh: -6; Diaph act CS: 0.9; G6PDH CS: 4; HKDC1 inh: -5

Results for CC(C)CC(=O)NC(=S)Nc1sc2c(c1C(N)=O)CCC2 ?
Diaphorase inh: 28; PfGluPho inh: -11; Diaph act CS: 0.7; G6PDH CS: 8; HKDC1 inh: 8

Results for S=c1[nH]nc(Nc2ccc(Cl)cc2)s1 ?
PfGluPho inh: 65*; HKDC1 inh: -2; PfG6PD confirm: 36

What do the screens show for `COC(=O)CCCC1=CC2=CC(=O)C(C)(OC(=O)c3cccs3)C(=O)C2=CN1c1ccc(OC)cc1` (stereo not drawn)?
PfGluPho inh: 44; HKDC1 inh: 19

How did O=C(COc1cccc(C(F)(F)F)c1)N1CCN(c2ccc(O)cc2)CC1 do in these assays?
Diaphorase inh: 30; PfGluPho inh: 61*; Diaph act CS: 0.7; G6PDH CS: 2; HKDC1 inh: 7; PfG6PD confirm: 1

What do the screens show for `Cc1cc(NC(=O)C(C)SCC(=O)NCc2ccc(F)cc2)no1` (stereo not drawn)?
PfGluPho inh: -18; HKDC1 inh: -1

What do the screens show for `CC(=O)Nc1ccc2c(c1)Cc1cc(N3C(=O)C=CC3=O)ccc1-2`?
PfGluPho inh: 111*; HKDC1 inh: -5; PfG6PD confirm: 100*; Diaph ctr 10uM: -14; Diaphorase 30uM: -15

How did COc1ccccc1NS(=O)(=O)c1cc(N)ccc1N1CCCC1 do in these assays?
PfGluPho inh: 70*; HKDC1 inh: -2; PfG6PD confirm: 22

Results for COc1ccccc1NC(=O)Nc1nn(C)c2cccc(N(C)C)c12 ?
PfGluPho inh: 64*; HKDC1 inh: 12; PfG6PD confirm: 21

Results for O=C(CCN1C(=O)/C(=C/c2ccc(Cl)cc2)SC1=S)Nc1cccc(C(=O)O)c1 ?
PfGluPho inh: -26; HKDC1 inh: 15

What do the screens show for `CCN(CC(=O)Nc1cc(Cl)ccc1C)C(=O)c1ccc2c(c1)NC(=O)C(C)S2` (stereo not drawn)?
PfGluPho inh: 8; HKDC1 inh: -2

Results for CC(C)c1ccc(S(=O)(=O)/N=C2\C=C(NS(=O)(=O)c3ccccc3)C(=O)c3ccccc32)cc1 ?
PfGluPho inh: 12; HKDC1 inh: 27

Results for COc1ccc(Br)cc1CNC(=O)c1ccc2c(c1)N(C)CCS2 ?
PfGluPho inh: 26; HKDC1 inh: -3

Results for O=C(O)CSc1ncnc2nc[nH]c12 ?
Diaphorase inh: 9; PfGluPho inh: -3; Diaph act CS: 0.9; G6PDH CS: 7; HKDC1 inh: -2

How did COc1ccccc1C=NN1C(=O)CSC1=S do in these assays?
PfGluPho inh: 7; HKDC1 inh: -1

How did Cc1ccc(-n2c(N)c(C(N)=O)sc2=S)c(C)c1 do in these assays?
Diaphorase inh: 11; PfGluPho inh: 62*; Diaph act CS: 0.9; G6PDH CS: 4; HKDC1 inh: -12; PfG6PD confirm: 29

High-throughput results: PubChem BioAssay, Sanford-Burnham Center for Chemical Genomics
